Screening results as filed in PubChem.
The list is not random: actives were taken first. Their share in the collection is about 2.6%.
Tb MetRS inh: T. brucei MetRS inhibitors, primary screen, biochemical, luminescence | methionyl-tRNA synthetase (Trypanosoma brucei brucei) | inhibition, % at 11.9 µM | purified T. brucei MetRS, ATP depletion, Kinase-Glo luminescence | AID 624268, 2012 | hit rate 0.4% among 360,000;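 active means inhibition above a per-plate cutoff of the control wells' mean inhibition plus 3 SD, cut at about 5.5% in these data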;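 further: 0% = DMSO wells median and 100% = median of wells with control inhibitor compound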
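assay system = parasite MetRS enzyme | timing = 15 min preincubation, 2 h reaction, all 25 °C | evaluation = percent inhibition relative to median high and low control wells | medium = HEPES buffer containing pyrophosphatase, BSA, spermine, DTT | compound = single dose, 11.9 µM final nominal, 0.9% final DMSO | detection = Kinase-Glo luminescence, ATP depletion format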
MC4R barr agon: MC4R agonists recruiting beta-arrestin, primary screen, cell-based, luminescence, agonist arm of biased-ligand search. Melanocortin receptor 4 (Homo sapiens), P32245. U2OS MC4R beta-arrestin complementation; percent of melanotan II response, DMSO zero. activation, % at 8.9 µM. hit rate 0.98% among 360,000. AID 540308, 2011;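 active means activation above a per-plate cutoff, the mean activation of sample wells on that plate plus 3 SD, cut at about 8% in these data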
Target sequence (P32245 whole entry, looked up): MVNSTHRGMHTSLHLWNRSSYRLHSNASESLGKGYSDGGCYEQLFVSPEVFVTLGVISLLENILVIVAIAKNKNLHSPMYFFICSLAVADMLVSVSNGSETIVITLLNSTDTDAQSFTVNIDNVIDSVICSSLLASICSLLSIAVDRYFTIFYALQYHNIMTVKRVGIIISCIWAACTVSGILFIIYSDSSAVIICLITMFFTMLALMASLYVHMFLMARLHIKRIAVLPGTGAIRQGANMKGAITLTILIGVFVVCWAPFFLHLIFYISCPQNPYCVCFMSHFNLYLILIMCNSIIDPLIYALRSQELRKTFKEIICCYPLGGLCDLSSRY
hiPSC survival: enhancers of single-cell hiPSC survival, primary screen, ATPlite luminescence; hit rate 0.044% among 360,000; survival enhancement, % at 20 µM; 100% = ROCK inhibitor wells, 0% = DMSO; AID 602274, 2012; in the data active means survival enhancement above about 18%;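 further: cells exposed to compounds for 16 hours before the ATP read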
ABCB6 inh 2: ABCB6 transporter inhibitors, primary screen, K562-ABCB6 cells, flow cytometry, MLPCN library; ATP-binding cassette sub-family B member 6 (Homo sapiens), Q9NP58; K562-ABCB6 porphyrin accumulation, 1 h; stronger effect = lower value; fluorescence ratio to DMSO, % at 10 µM; hit rate 0.19% among 360,000;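 active means fluorescence ratio to DMSO below 75%, the collection mean minus 3 SD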;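 further: signal is porphyrin accumulated inside mitochondria; 100% equals median channel fluorescence of DMSO control wells; lower ratio means ABCB6 inhibition with less porphyrin fluorescence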
MC4R antagonist: MC4R antagonists of cAMP signaling, primary screen, cell-based, TR-FRET, antagonist arm of biased-ligand search. Melanocortin receptor 4 (Homo sapiens), P32245. MC4R-expressing cells, MTII-stimulated cAMP, LANCE TR-FRET. inhibition, % at 6.5 µM. hit rate 0.48% among 360,000. AID 540295, 2011;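 active means inhibition above its plate's cutoff, the mean of tested wells on that plate plus 3 SD, cut at about 29% in these data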;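 further: 0% = Melanotan II alone and 100% = Melanotan II plus saturating MCL0020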
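Assay system: human MC4R-expressing U2OS cells; reagent: Melanotan II stimulation of cells; dosing: 6.5 µM single dose; timing: compound 30 min, challenge 1 h, detection 1 h; signal: TR-FRET cAMP assay; replicates: one well per compound, no replicates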
Exocytosis inh: LAMP-1 surface exposure blockers, TALL-104 cells – cell-based, flow cytometry, MLPCN library, primary screen | TALL-104 LAMP-1 surface exposure; cells stimulated with thapsigargin and PMA | inhibition, % at 10 µM | hit rate 0.66% among 360,000 | AID 651702, 2012;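 active means inhibition above about 55%, limit read from the data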
Granule exo CP1: inhibitors of lytic granule exocytosis, confirmation, TALL-104 cells, flow cytometry, Cherry Pick01; shares compounds with Exocytosis inh; LAMP-1 externalization; stimulated with PMA plus thapsigargin; inhibition, % at 10 µM; hit rate 11% among 1,500; AID 651954, 2012; in the data active means inhibition above about 60%;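 further: 0% = stimulated vehicle wells and 100% = unstimulated wells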
* = called active by the depositor; / = not tested or not shown.

SMILES	Tb MetRS inh	MC4R barr agon	hiPSC survival	ABCB6 inh 2	MC4R antagonist	Exocytosis inh	Granule exo CP1
COc1ccc(CCNC(=O)C23CN(Cc4ccccc4)CC2C(c2ccc([N+](=O)[O-])cc2)=NO3)cc1 (centres undefined)	0	-1	2	103	14	60*	-12
O=C(CN1CCCCC1)Nc1nc(-c2ccccc2)cs1	0	0	2	99	3	24	/
CC(C)C(=O)c1cc2c(cc1NC(=O)c1cccs1)OCCO2	0	0	-1	93	14	75*	-11
Cc1ccc(-c2cc(C(=O)Nc3cnn(C45CC6CC(CC(C6)C4)C5)c3)no2)cc1	-1	6	2	94	-22	0	/
Cn1c(NCC(O)c2ccccc2)nc2c1c(=O)n(Cc1ccc(Cl)cc1)c(=O)n2C (centres undefined)	-1	2	0	105	1	-8	/
COc1ccc(N2CCN(c3ncccn3)CC2)cc1	-1	1	0	106	1	3	/
Cc1ccc(-c2nnc(CSc3nnc(COc4ccccc4)n3-c3ccc(C)cc3)o2)cc1	-1	3	-2	98	4	76*	-2
Cc1ccc(-n2nc3c(c2NC(=O)c2cccs2)CS(=O)(=O)C3)c(C)c1	0	-1	1	100	16	3	/
CCN(CC)Cc1ccc(NC(=O)c2sc3cc(Cl)ccc3c2Cl)cc1	0	-1	0	98	-2	81*	24
CCCS(=O)(=O)N1CCCC(C(=O)Oc2ccccc2Cl)C1 (centres undefined)	0	0	0	98	10	68*	-14
NC(N)=N/N=C/c1ccccc1	-1	-1	0	93	1	1	/
CCOc1ccc(C2=Nn3c(CC)nnc3SC2)cc1	0	-2	-1	99	2	14	/
O=C(Cc1ccc(Cl)cc1)Nc1ccc(CN2CCCCC2)cc1	0	-3	0	97	5	56*	-4
CCOC(=O)c1c(-c2ccccc2)csc1NC(=O)c1cccc(N2C(=O)CCC2=O)c1	0	2	1	94	16	86*	0
CN(Cc1ccccc1F)c1nc(-c2cccnc2)nc2ccccc12	0	0	0	95	10	100*	4
Cc1ccc(OCc2ccc(-c3ccccc3)cc2)c([N+](=O)[O-])n1	0	0	0	96	-1	88*	-3
Cc1ccc(NC(=O)CN2CCN(S(=O)(=O)c3cccs3)CC2)cc1S(=O)(=O)N(C)C	0	0	-1	99	3	0	/
CC(=O)N1c2ccc(S(=O)(=O)NCC3CCC(C(=O)N4CCCC(C)C4)CC3)cc2CC1C (centres undefined)	-1	-2	0	106	10	-11	/
COc1ccc(OC)c(S(=O)(=O)Nc2ccc(O)c3ccccc23)c1	-1	-2	2	114	1	85*	-12
O=C(NCc1cccc(Cl)c1)c1cccc(S(=O)(=O)N2CCCCC2)c1	5	-3	0	97	13	6	/
Cc1cc(NC(=O)CSc2nnc(-c3ccncc3)n2-c2ccccc2)no1	0	-2	-2	93	5	5	/
CN(Cc1ccccc1)C(=O)C1CCCN1S(=O)(=O)c1ccc(Cl)cc1 (centres undefined)	-1	1	-4	106	17	5	/
C#CCn1ccc(O)c(Cc2c(F)cccc2Cl)c1=O	2	-1	3	106	23	-1	/
Clc1cccc(CN2CCc3c([nH]c4ccccc34)C2)c1	5	0	0	92	6	58*	-14
O=C(Nc1nnc(-c2ccc(F)cc2)o1)c1cc(Cl)sc1Cl	-1	2	0	100	7	1	/
SMILES	Tb MetRS inh	MC4R barr agon	hiPSC survival	ABCB6 inh 2	MC4R antagonist	Exocytosis inh	Granule exo CP1
COc1ccc(C(CNC(=O)CSc2ccccc2C)N(C)C)cc1 (centres undefined)	0	-2	1	103	1	29	/
COc1ccc(Oc2nc(-c3cccnc3)nc3ccccc23)cc1	0	-2	0	102	12	88*	-2
CSc1ncc(OCc2ccccc2)c(=O)[nH]1	-1	-1	0	99	-3	-1	/
CN1CCN(CC(O)COC(c2ccc(Cl)cc2)c2ccc(Cl)cc2)CC1 (centres undefined)	-1	2	-1	92	-4	57*	17
Cc1ccc2c(c1)c1nnc(SCC(=O)Nc3ccccc3C(F)(F)F)nc1n2CC(=O)O	5	-1	4	94	15	-3	/
CC(C)Oc1ccc(C(=O)CCN2CCCCC2)cc1	-1	-1	-4	89	14	95*	5
CN1CCN(C(=O)CCn2c(=S)[nH]c3ccccc3c2=O)CC1	0	1	5	92	5	-3	/
CCOc1ccccc1N(C(=O)c1snc(C(N)=O)c1N)C(CC)C(=O)NC1CCCC1 (centres undefined)	-1	0	1	97	5	60*	-5
COc1ccc2nc3cc(Cl)ccc3c(Nc3ccc(O)c(CN4CCN(C)CC4)c3)c2c1	0	-1	-2	92	-15	66*	75*
CCNC(=O)CC1C(=O)N(C)C(=S)N1NC(=O)c1ccc(Cl)cc1 (centres undefined)	-1	0	1	96	5	0	/
CN1CCN(S(=O)(=O)c2cccc(C(=O)N3CCN(c4ccccc4F)CC3)c2)CC1	0	-3	0	92	-4	6	/
CN(C)c1ccc(C(C(=O)NCC2CCCO2)N(C(=O)c2snc(C(N)=O)c2N)c2ccc3c(c2)OCO3)cc1 (centres undefined)	0	0	-1	97	17	72*	-6
CN(C)CCCNC(=S)NCC(c1ccc(Cl)cc1Cl)c1c[nH]c2ccccc12 (centres undefined)	0	0	0	96	-4	92*	77*
CC(C)=CCC/C(C)=C/C=N/NC(=O)c1cccc([N+](=O)[O-])c1	0	0	5	96	6	-3	/
